Laboratory results reported in ChEMBL document CHEMBL4689842, “EUbOPEN Chemogenomics Library wave 1” (2021).

System: HEK-293T
Assay: Multiplex assay against HEK293T;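 for Population Tubulin-Different-Phenotype (%): share of the cells with healthy nuclei that show this phenotype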
Format: toxicity, cell-based
Conditions: human
Outline: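 Compound was added to live cells that had been stained at seeding with Hoechst33342, BioTracker Green Microtubule Cytoskeleton Dye, MitoTracker Red and Annexin V Alexa Fluor 680, and imaging followed on a CQ1 microscope at 37°C and 5% CO2. CellPathfinder machine-learning gating divided cells into Hoechst high-intensity objects or normal cells, normal cells into healthy, pyknosed or fragmented nuclei, and pyknosed cells into mitotic or apoptotic. Tubulin, mitochondrial-mass and membrane-permeability phenotypes are per cents of healthy-nucleus cells.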

[1] = 12 h, 1 µM, compound concentration 1 uM, replicate 1
[2] = 12 h, 1 µM, compound concentration 1 uM, replicate 2
[3] = 12 h, 10 µM, compound concentration 10 uM, replicate 1
[4] = 12 h, 10 µM, compound concentration 10 uM, replicate 2
[5] = 24 h, 1 µM, compound concentration 1 uM, replicate 1
[6] = 24 h, 1 µM, compound concentration 1 uM, replicate 2
[7] = 24 h, 10 µM, compound concentration 10 uM, replicate 1
[8] = 24 h, 10 µM, compound concentration 10 uM, replicate 2
[9] = 48 h, 1 µM, compound concentration 1 uM, replicate 1
[10] = 48 h, 1 µM, compound concentration 1 uM, replicate 2
[11] = 48 h, 10 µM, compound concentration 10 uM, replicate 1
[12] = 48 h, 10 µM, compound concentration 10 uM, replicate 2

## O=C(O)c1ccc2cc(-c3ccc(O)c(C45CC6CC(CC(C6)C4)C5)c3)ccc2c1 [O-DEMETHYLATED ADAPALENE]
[1]
  Population Apoptotic (%): 35%
  Population Fragmented Nuclei (%): 6%
  Population Healthy Nuclei (%): 60%
  Population Hoechst High Intensity Objects (%): 5%
  Population Membrane Permeable-Phenotype (%): 1%
  Population Mitochondria Different-Phenotype (%): 70%
  Population Mitotic Cells (%): 64%
  Population Normal (%): 94%
  Population Pyknosed Nuclei (%): 33%
  Population Tubulin-Different-Phenotype (%): 30%
  Total Cell Count: 320
[2]
  Population Apoptotic (%): 12%
  Population Fragmented Nuclei (%): 2%
  Population Healthy Nuclei (%): 57%
  Population Hoechst High Intensity Objects (%): 4%
  Population Membrane Permeable-Phenotype (%): 8%
  Population Mitochondria Different-Phenotype (%): 15%
  Population Mitotic Cells (%): 87%
  Population Normal (%): 95%
  Population Pyknosed Nuclei (%): 40%
  Population Tubulin-Different-Phenotype (%): 17%
  Total Cell Count: 214
[3]
  Population Apoptotic (%): 53%
  Population Fragmented Nuclei (%): 21%
  Population Healthy Nuclei (%): 33%
  Population Hoechst High Intensity Objects (%): 15%
  Population Mitochondria Different-Phenotype (%): 52%
  Population Mitotic Cells (%): 46%
  Population Normal (%): 84%
  Population Pyknosed Nuclei (%): 45%
  Population Tubulin-Different-Phenotype (%): 14%
  Total Cell Count: 204
[4]
  Population Apoptotic (%): 14%
  Population Fragmented Nuclei (%): 8%
  Population Healthy Nuclei (%): 43%
  Population Hoechst High Intensity Objects (%): 5%
  Population Membrane Permeable-Phenotype (%): 3%
  Population Mitochondria Different-Phenotype (%): 6%
  Population Mitotic Cells (%): 85%
  Population Normal (%): 94%
  Population Pyknosed Nuclei (%): 47%
  Population Tubulin-Different-Phenotype (%): 11%
  Total Cell Count: 228
[5]
  Population Apoptotic (%): 37%
  Population Fragmented Nuclei (%): 5%
  Population Hoechst High Intensity Objects (%): 5%
  Population Membrane Permeable-Phenotype (%): 6%
  Population Mitochondria Different-Phenotype (%): 44%
  Population Mitotic Cells (%): 62%
  Population Normal (%): 94%
  Population Pyknosed Nuclei (%): 19%
  Population Tubulin-Different-Phenotype (%): 24%
  Total Cell Count: 354
[6]
  Population Apoptotic (%): 13%
  Population Fragmented Nuclei (%): 6%
  Population Healthy Nuclei (%): 75%
  Population Hoechst High Intensity Objects (%): 1%
  Population Membrane Permeable-Phenotype (%): 13%
  Population Mitochondria Different-Phenotype (%): 14%
  Population Mitotic Cells (%): 86%
  Population Normal (%): 98%
  Population Pyknosed Nuclei (%): 18%
  Population Tubulin-Different-Phenotype (%): 26%
  Total Cell Count: 257
[7]
  Population Apoptotic (%): 52%
  Population Fragmented Nuclei (%): 16%
  Population Healthy Nuclei (%): 43%
  Population Hoechst High Intensity Objects (%): 20%
  Population Membrane Permeable-Phenotype (%): 1%
  Population Mitochondria Different-Phenotype (%): 34%
  Population Mitotic Cells (%): 47%
  Population Normal (%): 79%
  Population Pyknosed Nuclei (%): 40%
  Population Tubulin-Different-Phenotype (%): 14%
  Total Cell Count: 218
[8]
  Population Apoptotic (%): 25%
  Population Fragmented Nuclei (%): 11%
  Population Healthy Nuclei (%): 50%
  Population Hoechst High Intensity Objects (%): 11%
  Population Membrane Permeable-Phenotype (%): 4%
  Population Mitochondria Different-Phenotype (%): 17%
  Population Mitotic Cells (%): 75%
  Population Normal (%): 88%
  Population Pyknosed Nuclei (%): 38%
  Population Tubulin-Different-Phenotype (%): 16%
  Total Cell Count: 234
[9]
  Population Apoptotic (%): 26%
  Population Fragmented Nuclei (%): 10%
  Population Hoechst High Intensity Objects (%): 6%
  Population Membrane Permeable-Phenotype (%): 2%
  Population Mitochondria Different-Phenotype (%): 13%
  Population Mitotic Cells (%): 73%
  Population Normal (%): 93%
  Population Tubulin-Different-Phenotype (%): 10%
  Total Cell Count: 565
[10]
  Population Apoptotic (%): 15%
  Population Fragmented Nuclei (%): 9%
  Population Healthy Nuclei (%): 80%
  Population Hoechst High Intensity Objects (%): 2%
  Population Membrane Permeable-Phenotype (%): 11%
  Population Mitochondria Different-Phenotype (%): 1%
  Population Mitotic Cells (%): 84%
  Population Normal (%): 97%
  Population Pyknosed Nuclei (%): 9%
  Population Tubulin-Different-Phenotype (%): 19%
  Total Cell Count: 390
[11]
  Population Apoptotic (%): 51%
  Population Fragmented Nuclei (%): 21%
  Population Healthy Nuclei (%): 30%
  Population Hoechst High Intensity Objects (%): 19%
  Population Membrane Permeable-Phenotype (%): 1%
  Population Mitochondria Different-Phenotype (%): 22%
  Population Mitotic Cells (%): 48%
  Population Normal (%): 80%
  Population Pyknosed Nuclei (%): 48%
  Population Tubulin-Different-Phenotype (%): 16%
  Total Cell Count: 217
[12]
  Population Apoptotic (%): 32%
  Population Fragmented Nuclei (%): 12%
  Population Healthy Nuclei (%): 33%
  Population Hoechst High Intensity Objects (%): 9%
  Population Mitochondria Different-Phenotype (%): 2%
  Population Mitotic Cells (%): 67%
  Population Normal (%): 90%
  Population Pyknosed Nuclei (%): 53%
  Population Tubulin-Different-Phenotype (%): 10%
  Total Cell Count: 243

## COc1cc2c(Nc3ccc(NC(=O)c4ccccc4)cc3)ncnc2cc1OCCCN1CCOCC1
[1]
  Population Apoptotic (%): 25%
  Population Fragmented Nuclei (%): 13%
  Population Healthy Nuclei (%): 42%
  Population Hoechst High Intensity Objects (%): 18%
  Population Membrane Permeable-Phenotype (%): 29%
  Population Mitochondria Different-Phenotype (%): 17%
  Population Mitotic Cells (%): 74%
  Population Normal (%): 81%
  Population Pyknosed Nuclei (%): 43%
  Population Tubulin-Different-Phenotype (%): 81%
  Total Cell Count: 532
[2]
  Population Apoptotic (%): 26%
  Population Fragmented Nuclei (%): 3%
  Population Healthy Nuclei (%): 84%
  Population Hoechst High Intensity Objects (%): 6%
  Population Membrane Permeable-Phenotype (%): 15%
  Population Mitochondria Different-Phenotype (%): 39%
  Population Mitotic Cells (%): 73%
  Population Normal (%): 93%
  Population Pyknosed Nuclei (%): 12%
  Population Tubulin-Different-Phenotype (%): 96%
  Total Cell Count: 927
[3]
  Population Apoptotic (%): 17%
  Population Fragmented Nuclei (%): 17%
  Population Healthy Nuclei (%): 59%
  Population Hoechst High Intensity Objects (%): 11%
  Population Membrane Permeable-Phenotype (%): 3%
  Population Mitochondria Different-Phenotype (%): 9%
  Population Mitotic Cells (%): 82%
  Population Normal (%): 88%
  Population Pyknosed Nuclei (%): 22%
  Population Tubulin-Different-Phenotype (%): 9%
  Total Cell Count: 626
[4]
  Population Apoptotic (%): 6%
  Population Fragmented Nuclei (%): 3%
  Population Healthy Nuclei (%): 89%
  Population Hoechst High Intensity Objects (%): 2%
  Population Membrane Permeable-Phenotype (%): 2%
  Population Mitochondria Different-Phenotype (%): 12%
  Population Mitotic Cells (%): 93%
  Population Normal (%): 97%
  Population Pyknosed Nuclei (%): 6%
  Population Tubulin-Different-Phenotype (%): 13%
  Total Cell Count: 1320
[5]
  Population Apoptotic (%): 29%
  Population Fragmented Nuclei (%): 14%
  Population Healthy Nuclei (%): 58%
  Population Hoechst High Intensity Objects (%): 21%
  Population Membrane Permeable-Phenotype (%): 20%
  Population Mitochondria Different-Phenotype (%): 22%
  Population Mitotic Cells (%): 70%
  Population Normal (%): 78%
  Population Pyknosed Nuclei (%): 26%
  Population Tubulin-Different-Phenotype (%): 89%
  Total Cell Count: 523
[6]
  Population Apoptotic (%): 2%
  Population Fragmented Nuclei (%): 5%
  Population Healthy Nuclei (%): 87%
  Population Hoechst High Intensity Objects (%): 6%
  Population Membrane Permeable-Phenotype (%): 22%
  Population Mitochondria Different-Phenotype (%): 25%
  Population Mitotic Cells (%): 97%
  Population Normal (%): 93%
  Population Pyknosed Nuclei (%): 7%
  Population Tubulin-Different-Phenotype (%): 97%
  Total Cell Count: 1034
[7]
  Population Apoptotic (%): 9%
  Population Fragmented Nuclei (%): 12%
  Population Healthy Nuclei (%): 75%
  Population Hoechst High Intensity Objects (%): 9%
  Population Membrane Permeable-Phenotype (%): 11%
  Population Mitochondria Different-Phenotype (%): 5%
  Population Mitotic Cells (%): 90%
  Population Normal (%): 90%
  Population Pyknosed Nuclei (%): 11%
  Population Tubulin-Different-Phenotype (%): 13%
  Total Cell Count: 622
[8]
  Population Apoptotic (%): 4%
  Population Fragmented Nuclei (%): 14%
  Population Healthy Nuclei (%): 79%
  Population Hoechst High Intensity Objects (%): 4%
  Population Membrane Permeable-Phenotype (%): 5%
  Population Mitochondria Different-Phenotype (%): 3%
  Population Mitotic Cells (%): 95%
  Population Normal (%): 95%
  Population Pyknosed Nuclei (%): 5%
  Population Tubulin-Different-Phenotype (%): 15%
  Total Cell Count: 1748
